Calls of active or inactive are those of the source. The rule behind the calls is not given here.
Assays:
[1] = biological target: HTH-type transcriptional regulator EthR (Mycobacterium tuberculosis) (UniProt P9WMC1); test: Inhibition of EthR in Mycobacterium tuberculosis H37Rv-GFP infected in mouse Raw 264.7 cells assessed as boosting of 0.1 uM ethionamide-induced microbial growth inhibition at 10 uM by automated fluorescent confocal microscopy; format: cell-based
[2] = biological target: HTH-type transcriptional regulator EthR (Mycobacterium smegmatis (strain ATCC 700084 / mc(2)155)) (UniProt A0R666); test: Binding affinity to Mycobacterium smegmatis mc2 155 EthR assessed as protein thermal unfolding at 20 uM by SYPRO Orange dye based thermal shift assay; conditions: Mycolicibacterium smegmatis MC2 155
Chain of HTH-type transcriptional regulator EthR (Mycobacterium smegmatis (strain ATCC 700084 / mc(2)155)) (A0R666 whole entry): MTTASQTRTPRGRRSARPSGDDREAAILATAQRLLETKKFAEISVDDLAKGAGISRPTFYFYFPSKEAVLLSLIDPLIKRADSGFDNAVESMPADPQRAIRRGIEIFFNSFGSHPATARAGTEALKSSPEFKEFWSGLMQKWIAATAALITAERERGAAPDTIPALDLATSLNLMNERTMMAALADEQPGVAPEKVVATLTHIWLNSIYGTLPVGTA
In short: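 Purified EthR (10 μM final) was mixed with 20 μM ligand, 2.5× SYPRO Orange and 1% DMSO in EthR buffer. Samples were heated from 37 to 85 °C at 0.04 °C/s in a qPCR instrument, with fluorescence read at Ex/Em 465/510 nm. Tm was taken as the sigmoid inflection, and ΔTm as holo minus apo Tm. Values are the mean of two experiments.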

[3] = biological target: HTH-type transcriptional regulator EthR (Mycobacterium smegmatis (strain ATCC 700084 / mc(2)155), UniProt A0R666); test: Inhibition at EthR in Mycobacterium smegmatis mc2 155 assessed as reactivation of beta-glucuronidase activity measured over 48 hrs by Spectrophotometry; set-up: species or system Mycolicibacterium smegmatis MC2 155
Chain of HTH-type transcriptional regulator EthR (Mycobacterium smegmatis (strain ATCC 700084 / mc(2)155), UniProt A0R666) (A0R666 whole entry): as above
In short: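 The reporter was M. smegmatis mc²155 carrying P1 (single-copy, hsp60-driven ethR overexpression) and P2 (uidA under the ethA promoter/operator). Culture at OD600 0.2 was mixed with MUG and compound in 10% DMSO solution. MU fluorescence (ex 390/[…]) was read at 0, 24 and 48 h at 37 °C. IC50 came from dose–response; the P2-only strain served as positive control.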

[4] = tested on: Mycobacterium tuberculosis; test: Antituberculosis activity against Mycobacterium tuberculosis H37Rv-GFP infected in mouse Raw 264.7 cells assessed as microbial growth inhibition at 10 uM by automated fluorescent confocal microscopy; format: functional, organism-based
In short: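 Raw264.7 macrophages were infected with H37Rv-GFP (MOI 1:1, 2 h, 37 °C, shaking). Extracellular bacilli were killed with 20 μM amikacin for 1 h, then infected cells were incubated with compound at 10 μM alone for 5 days (37 °C, 5% CO2). After SYTO 60 staining, confocal imaging (488/635 nm) gave the percentage of infected cells; values are the average of two replicates.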

Chain of HTH-type transcriptional regulator EthR (Mycobacterium tuberculosis) (P9WMC1 whole entry): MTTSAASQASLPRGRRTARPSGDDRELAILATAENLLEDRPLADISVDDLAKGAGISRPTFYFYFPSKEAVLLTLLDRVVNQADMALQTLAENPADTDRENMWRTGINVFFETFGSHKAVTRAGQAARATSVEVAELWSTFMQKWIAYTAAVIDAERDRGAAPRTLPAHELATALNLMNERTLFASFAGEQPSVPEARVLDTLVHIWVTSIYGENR

Structure (SMILES)	growth inhibition (GI) [1]	ΔTm [2]	inhibition [2]	further results
O=C(COc1cccc(Oc2ccccc2)c1)Nc1ccc2c(c1)OCO2	5.7%	8.2 °C		
N#Cc1cccc(NC(=O)COc2cccc(Oc3ccccc3)c2)c1	-7.2%	5.7 °C		
COc1cccc(SCC(=O)Nc2ccc(-c3nc4ccccc4s3)cc2)c1		6.2 °C		
O=C(CCl)Nc1ccc(-c2nc3ccccc3s2)cc1			Active	
O=C(COc1ccc(F)c(F)c1)Nc1ccc(C(F)(F)F)cc1	-12.5%	5.6 °C		
O=C(COc1ccc(C(F)(F)F)cc1)Nc1ccc(Cl)c(Cl)c1	-8.4%	8.1 °C		
COc1cccc(OCC(=O)Nc2ccc(Oc3ccccc3)cc2)c1	-17.5%	6.7 °C		
O=C(COc1ccc(Cl)cc1)Nc1ccc(Cl)c(Cl)c1	-17.9%	6.9 °C		
Cc1ccc(OCC(=O)Nc2ccc(Cl)c(Cl)c2)cc1	-10.4%	6.8 °C		
O=C(CCl)N(Cc1ccccc1)c1ccccc1			inactive	
O=C(COc1cccc(Oc2ccccc2)c1)Nc1ccccc1	2.2%	6.1 °C		
N#Cc1cccc(OCC(=O)Nc2ccc(-c3nc4ccccc4s3)cc2)c1	53.4%	8.1 °C		
O=C(CCl)Nc1ccc(Cl)c(Cl)c1			Active	
COc1cccc(OCC(=O)Nc2ccc(Cl)cc2)c1	92.6%	6.1 °C		
Cc1ccc2cc(NC(=O)COc3ccccc3F)ccc2n1	83.2%	5.1 °C		
COc1ccc(N(C)C(=O)CCl)cc1			Active	
Oc1cccc(Oc2ccccc2)c1			Active	
COc1cccc(OCC(=O)Nc2ccc(-c3ccccc3)cc2)c1	-2.9%	7 °C		
Oc1ccc(C(F)(F)F)cc1			Active	
O=C(COc1ccc(Cl)cc1Cl)Nc1ccc2nc3n(c(=O)c2c1)CCCC3				IC50 [3]: < 10 µM
COc1ccccc1NC(=O)CCl			inactive	
COc1cccc(OCC(=O)Nc2ccc(Cl)c(Cl)c2)c1	26.7%	6.8 °C		
O=C(CCl)Nc1ccc2c(c1)OCO2			Active	

Structure (SMILES)	growth inhibition (GI) [1]	ΔTm [2]	inhibition [2]	further results
O=C(COc1ccc(Cl)c(Cl)c1)Nc1ccc(C(F)(F)F)cc1	-5.4%	7.5 °C		
COc1cccc(O)c1			Active	
O=C(COc1ccc(C(F)(F)F)cc1)Nc1ccc2c(c1)OCO2	1.4%	6.2 °C		
COc1ccc(OCC(=O)Nc2ccc(Cl)c(Cl)c2)cc1	-0.6%	6.1 °C		
O=C(CCl)Nc1ccc(Oc2ccccc2)cc1			Active	
Cc1ccc2cc(NC(=O)CCl)ccc2n1			Active	
O=C(COc1ccc(F)c(F)c1)Nc1ccc(Oc2ccccc2)cc1	-13.5%	5.7 °C		
CCOc1ccc(NC(=O)CCl)c(Oc2ccccc2)c1			inactive	
O=C(CCl)N1CCCc2ccccc21			Active	
O=C(COc1cccc(Oc2ccccc2)c1)Nc1ccc(Cl)c(Cl)c1	-1.6%	8.9 °C		
N#Cc1ccc(NC(=O)COc2cccc(Oc3ccccc3)c2)cc1	-8.9%	6.7 °C		
COc1cccc(NC(=O)COc2ccc(C(F)(F)F)cc2)c1	-1.5%	5 °C		
CN(C(=O)CCl)c1ccccc1			Active	
O=C(COc1ccc(-c2ccccc2)cc1)Nc1ccc2c(c1)OCO2	-3%	7 °C		
COc1cccc(OCC(=O)Nc2ccc(-c3nc4ccccc4s3)cc2)c1	67.6%	9.9 °C		growth inhibition (GI) [4]: inactive
Cc1ccc(-n2nc3ccc(NC(=O)COc4ccccc4C)cc3n2)cc1	10.9%	6.4 °C		IC50 [3]: 2.9 µM
O=C(CCl)N(c1ccccc1)C1CCCCC1			inactive	
COc1ccc(NC(=O)CCl)cc1			Active	
COc1cccc(OCC(=O)Nc2ccc3nc(C)ccc3c2)c1	6.5%	6.6 °C		
O=C(CCl)Nc1ccccc1			Active	
Cc1ccc(OCC(=O)Nc2ccc(-c3nc4ncccc4o3)cc2)c(C)c1				IC50 [3]: < 10 µM
O=C(CCl)Nc1ccccc1-c1ccccc1			inactive	

Reference: ChEMBL document CHEMBL2163226, “Discovery of novel N-phenylphenoxyacetamide derivatives as EthR inhibitors and ethionamide boosters by combining high-throughput screening and synthesis” (J Med Chem, 2012)
